Experimental data as given in ChEMBL document CHEMBL2429747, “Synthesis and biological evaluation of α-galactosylceramide analogues with heteroaromatic rings and varying positions of a phenyl group in the sphingosine backbone” (J Med Chem, 2013).
The source made the active and inactive calls. The calls are words filed in the database; no cut-off is given here.

Experiments:
[1] = tested on: HMNC; test: Immunomodulatory activity in wild type C57BL/6 mouse HMNC cells assessed as reduction in IFN-gamma secretion at 25 nM after 72 hrs by ELISA; type: functional, cell-based
In short: (§1)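 Hepatic mononuclear cells from C57BL/6 mice were isolated on Percoll and grown in RPMI-1640 with 10% FBS, L-glutamine and 2-mercaptoethanol. Cells (2 × 10^5) were stimulated 72 h with 25 nM glycolipid. Supernatant cytokines were measured by sandwich ELISA: overnight 4 °C sample incubation, biotinylated antibody, streptavidin-HRP, TMB, A450. Assays were run in triplicate and repeated 2−3 times; mean ± SD.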

[2] = tested on: HMNC; test: Immunomodulatory activity in wild type C57BL/6 mouse HMNC cells assessed as increase in IL-4 secretion at 25 nM after 72 hrs by ELISA; type: functional, cell-based; in short: as §1
[3] = tested on: HMNC; test: Immunomodulatory activity in wild type C57BL/6 mouse HMNC cells assessed as reduction in IL-17 secretion at 25 nM after 72 hrs by ELISA; type: functional, cell-based; in short: as §1
[4] = species: Mus musculus; test: Antiautoimmune disease activity in wild type C57BL/6 mouse experimental autoimmune encephalitis model assessed as reduction in disease pathogenicity at 2 ug, […] as single dose measured up to 30 days; type: functional, organism-based
In short: (§2)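 Wild-type B6 mice received 2D2 TCR-transgenic lymphocytes containing 1 × 10^6 Va3.2+Vβ11+ CD4+ T cells via the tail vein. After 24 h, mice were immunized sc in each flank with 200 μg MOG35−55 in incomplete Freund's adjuvant with 200 μg M. tuberculosis. Pertussis toxin was given ip on day 0 and day 2. A single 2 μg dose was mixed into the antigen emulsion at immunization. EAE clinical score was followed; n = 8/group from two experiments, mean ± SEM.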

[5] = tested on: Mus musculus; test: In vivo immunomodulatory activity in wild type C57BL/6 mouse assessed as IL-4 level in serum at 2 ug, iv administered as single dose measured at >2 hrs; type: functional, organism-based
In short: (§3)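 Mice were given a single intravenous injection of 2 μg glycolipid, and serum was collected at set times after injection. Serum cytokines were measured by sandwich ELISA: plates coated with anti-cytokine antibody and blocked with 1% BSA, serum incubated overnight at 4 °C, then biotinylated antibody, streptavidin-HRP and TMB, with absorbance read at 450 nm.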

[6] = tested on: Mus musculus; test: In vivo immunomodulatory activity in wild type C57BL/6 mouse assessed as decrease in IL-17 level in serum at 2 ug, iv administered as single dose measured at 12 to 24 hrs; type: functional, organism-based; in short: as §3
[7] = tested on: Mus musculus; test: Immunomodulatory activity in PMA- and ionomycin-stimulated wild type C57BL/6 mouse HMNC cells assessed as inhibition of Th1 differentiation of MOG-specific CD4+ T cells at 2 ug, ip administered as single dose measured 22 days post immunization by brefeldin A staining-based flow cytometric analysis; type: functional, organism-based
In short: (§4)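 At 22 days post-immunization, mice were perfused with cold PBS. Lumbar spinal cord was minced, digested and homogenized, and mononuclear cells were taken from the 30−70% Percoll interface. Cells were restimulated 4 h with PMA 50 ng/mL and ionomycin 1 μg/mL, with brefeldin A 1 μg/mL for the last 2 h. Cells were surface-stained, fixed in 4% PFA, permeabilized with Triton buffer, stained for CD4, IL-17 and IFN-γ, and analyzed by flow cytometry.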

[8] = tested on: Mus musculus; test: In vivo immunomodulatory activity in wild type C57BL/6 mouse assessed as IL-4 level in serum at 2 ug, iv administered as single dose measured at 2 hrs; type: functional, organism-based; in short: as §3
[9] = tested on: Mus musculus; test: Immunomodulatory activity in PMA- and ionomycin-stimulated wild type C57BL/6 mouse HMNC cells assessed as inhibition of Th17 differentiation of MOG-specific CD4+ T cells at 2 ug, ip administered as single dose measured 22 days post immunization by brefeldin A staining-based flow cytometric analysis; type: functional, organism-based; in short: as §4
[10] = species: Mus musculus; test: Antiautoimmune disease activity in wild type C57BL/6 mouse experimental autoimmune encephalitis model assessed as delay in disease onset at 2 ug, […] as single dose measured up to 30 days; type: functional, organism-based; in short: as §2
[11] = tested on: Mus musculus; test: In vivo immunomodulatory activity in wild type C57BL/6 mouse assessed as decrease in IFN-gamma level in serum at 2 ug, iv administered as single dose measured after 12 to 24 hrs; type: functional, organism-based; in short: as §3
[12] = tested on: Mus musculus; test: Antiautoimmune disease activity in wild type C57BL/6 mouse experimental autoimmune encephalitis model assessed as reduction in mononuclear cells infiltration into white matter at 2 ug, ip administered as single dose measured on day 18 post immunization by H & E staining-based analysis relative to vehicle-treated control; type: functional, organism-based
[13] = tested on: Mus musculus; test: Immunomodulatory activity in PMA- and ionomycin-stimulated wild type C57BL/6 mouse HMNC cells assessed as reduction in IL-17 cytokine in cell culture supernatant at 2 ug, ip administered as single dose measured 22 days post immunization by ELISA relative to vehicle-treated control; type: functional, organism-based
In short: (§5)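 Spinal cord mononuclear cells were isolated at day 22 by Percoll gradient and restimulated 4 h with PMA 50 ng/mL plus ionomycin 1 μg/mL. Supernatant cytokines were measured by sandwich ELISA using capture antibody, biotinylated detection antibody, streptavidin-HRP and TMB. Data are mean ± SD of individual mice, n = 3−4/group.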

[14] = tested on: Mus musculus; test: Immunomodulatory activity in PMA- and ionomycin-stimulated wild type C57BL/6 mouse HMNC cells assessed as reduction in IFN-gamma cytokine in cell culture supernatant at 2 ug, ip administered as single dose measured 22 days post immunization by ELISA relative to vehicle-treated control; type: functional, organism-based; in short: as §5

Compound	Activity [1]	Activity [2]	Activity [3]	Activity [4]	Activity [5]	Activity [6]	Activity [7]	Activity [8]	Activity [9]	Activity [10]	Activity [11]	Activity [12]	Activity [13]	Activity [14]
CCCCCCCCCCCCCCCCCCCCCCCCCC(=O)N[C@@H](CO[C@H]1O[C@H](CO)[C@H](O)[C@H](O)[C@H]1O)[C@H](O)[C@H](O)c1cnn(CCCCCCCc2ccccc2)c1	Active	Active	Active	–	–	–	–	–	–	–	–	–	–	–
CCCCCCCCCCCCCCCCCCCCCCCCCC(=O)N[C@@H](CO[C@H]1O[C@H](CO)[C@H](O)[C@H](O)[C@H]1O)[C@H](O)[C@H](O)c1cnn(CCCCCc2ccc(CC)cc2)c1	Active	Active	Active	–	–	–	–	–	–	–	–	–	–	–
CCCCCCCCCCCCCCCCCCCCCCCCCC(=O)N[C@@H](CO[C@H]1O[C@H](CO)[C@H](O)[C@H](O)[C@H]1O)[C@H](O)[C@H](O)c1cnn(CCc2ccc(CCCCC)cc2)c1	inactive	inactive	inactive	–	–	–	–	–	–	–	–	–	–	–
CCCCCCCCCCCCCCCCCCCCCCCCCC(=O)N[C@@H](CO[C@H]1O[C@H](CO)[C@H](O)[C@H](O)[C@H]1O)[C@H](O)[C@H](O)c1cnn(CCCCc2ccc(CCC)cc2)c1	Active	Active	Active	–	–	–	–	–	–	–	–	–	–	–
CCCCCCCCCCCCCCCCCCCCCCCCCC(=O)N[C@@H](CO[C@H]1O[C@H](CO)[C@H](O)[C@H](O)[C@H]1O)[C@H](O)[C@H](O)c1cnn(Cc2ccc(CCCCCC)cc2)c1	Active	Active	Active	–	–	–	–	–	–	–	–	–	–	–
CCCCCCCCCCCCCCCCCCCCCCCCCC(=O)N[C@@H](CO[C@H]1O[C@H](CO)[C@H](O)[C@H](O)[C@H]1O)[C@H](O)[C@H](O)c1cnn(CCCCCCc2ccc(C)cc2)c1	Active	Active	Active	–	–	–	–	–	–	–	–	–	–	–
CCCCCCCCCCCCCCCCCCCCCCCCCC(=O)N[C@@H](CO[C@H]1O[C@H](CO)[C@H](O)[C@H](O)[C@H]1O)[C@H](O)[C@H](O)c1cnn(CCCc2ccc(CCCC)cc2)c1	Active	Active	Active	Active	inactive	Active	Active	Active	Active	Active	inactive	Active	Active	Active
CCCCCCCCCCCCCCCCCCCCCCCCCC(=O)N[C@@H](CO[C@H]1O[C@H](CO)[C@H](O)[C@H](O)[C@H]1O)[C@H](O)[C@H](O)CCCCCCCCCCCCCC	–	–	–	Active	inactive	–	inactive	Active	inactive	inactive	inactive	–	inactive	inactive
